Measurements taken from ChEMBL document CHEMBL1165950, “Design and synthesis of new potent anticancer pyrazoles with high FLT3 kinase inhibitory selectivity” (Bioorg Med Chem, 2010).

Columns and labels:
Type in all cases: functional
SF-539 = assay: Cytotoxicity against human SF539 cells assessed as cell growth at 10 uM; conditions: read-out: Activity
In short: (§1)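 NCI-60 screen: cells grown in RPMI 1640 with 5% FBS and 2 mM L-glutamine, plated at 5000–40,000 cells/well according to doubling time, and preincubated 24 h at 37 °C, 5% CO2. The single 10 µM dose (DMSO stock) was added, then incubated 48 h. Cells were TCA-fixed and stained with 0.4% SRB, read at 515 nm, and growth % calculated against time-zero and control plates.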

SNB-19 = assay: Cytotoxicity against human SNB19 cells assessed as cell growth at 10 uM; conditions: read-out: Activity; in short: as §1
SNB-75 = assay: Cytotoxicity against human SNB75 cells assessed as cell growth at 10 uM; conditions: read-out: Activity; in short: as §1
U-251 = assay: Cytotoxicity against human U251 cells assessed as cell growth at 10 uM; conditions: read-out: Activity; in short: as §1
LOX IMVI = assay: Cytotoxicity against human LOXIMVI cells assessed as cell growth at 10 uM; conditions: read-out: Activity; in short: as §1
Malme-3M = assay: Cytotoxicity against human MALME-3M cells assessed as cell growth at 10 uM; conditions: read-out: Activity; in short: as §1
M14 = assay: Cytotoxicity against human M14 cells assessed as cell growth at 10 uM; conditions: read-out: Activity; in short: as §1
MDA-MB-435 = assay: Cytotoxicity against human MDA-MB-435 cells assessed as cell growth at 10 uM; conditions: read-out: Activity; in short: as §1
SK-MEL-2 = assay: Cytotoxicity against human SK-MEL-2 cells assessed as cell growth at 10 uM; conditions: read-out: Activity; in short: as §1
SK-MEL-28 = assay: Cytotoxicity against human SK-MEL-28 cells assessed as cell growth at 10 uM; conditions: read-out: Activity; in short: as §1
SK-MEL-5 = assay: Cytotoxicity against human SK-MEL-5 cells assessed as cell growth at 10 uM; conditions: read-out: Activity; in short: as §1
UACC-257 = assay: Cytotoxicity against human UACC257 cells assessed as cell growth at 10 uM; conditions: read-out: Activity; in short: as §1
UACC-62 = assay: Cytotoxicity against human UACC62 cells assessed as cell growth at 10 uM; conditions: read-out: Activity; in short: as §1
IGROV-1 = assay: Cytotoxicity against human IGROV1 cells assessed as cell growth at 10 uM; conditions: read-out: Activity
In short: (§2)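 Single-dose NCI-60 screen at 10 µM. Cells were grown in RPMI 1640 with 5% FBS and 2 mM L-glutamine, then treated for 48 h at 37 °C. Protein was measured by SRB staining with absorbance at 515 nm. Percentage growth was recorded, and inhibition percentage was calculated as 100 minus growth percentage.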

OVCAR-3 = assay: Cytotoxicity against human OVCAR-3 cells assessed as cell growth at 10 uM; conditions: read-out: Activity; in short: as §1
OVCAR-4 = assay: Cytotoxicity against human OVCAR4 cells assessed as cell growth at 10 uM; conditions: read-out: Activity; in short: as §1
OVCAR-5 = assay: Cytotoxicity against human OVCAR5 cells assessed as cell growth at 10 uM; conditions: read-out: Activity; in short: as §1
OVCAR-8 = assay: Cytotoxicity against human OVCAR8 cells assessed as cell growth at 10 uM; conditions: read-out: Activity; in short: as §1
NCI/ADR-RES = assay: Cytotoxicity against human NCI/ADR-RES cells assessed as cell growth at 10 uM; conditions: read-out: Activity; in short: as §1
SK-OV-3 = assay: Cytotoxicity against human SKOV3 cells assessed as cell growth at 10 uM; conditions: read-out: Activity; in short: as §1
786-0 = assay: Cytotoxicity against human 786-0 cells assessed as cell growth at 10 uM; conditions: read-out: Activity; in short: as §2
A498 = assay: Cytotoxicity against human A498 cells assessed as cell growth at 10 uM; conditions: read-out: Activity; in short: as §2
ACHN = assay: Cytotoxicity against human ACHN cells assessed as cell growth at 10 uM; conditions: read-out: Activity; in short: as §2
CAKI-1 = assay: Cytotoxicity against human Caki1 cells assessed as cell growth at 10 uM; conditions: read-out: Activity; in short: as §2
RXF 393 = assay: Cytotoxicity against human RXF393 cells assessed as cell growth at 10 uM; conditions: read-out: Activity; in short: as §1
SN12C = assay: Cytotoxicity against human SN12C cells assessed as cell growth at 10 uM; conditions: read-out: Activity; in short: as §1
TK-10 = assay: Cytotoxicity against human TK10 cells assessed as cell growth at 10 uM; conditions: read-out: Activity; in short: as §1
UO-31 = assay: Cytotoxicity against human UO31 cells assessed as cell growth at 10 uM; conditions: read-out: Activity; in short: as §1
PC-3 = assay: Cytotoxicity against human PC3 cells assessed as cell growth at 10 uM; conditions: read-out: Activity; in short: as §1
DU-145 = assay: Cytotoxicity against human DU145 cells assessed as cell growth at 10 uM; conditions: read-out: Activity; in short: as §2
MCF7 = assay: Cytotoxicity against human MCF7 cells assessed as cell growth at 10 uM; conditions: read-out: Activity; in short: as §1
MDA-MB-231 = assay: Cytotoxicity against human MDA-MB-231 cells assessed as cell growth at 10 uM; conditions: read-out: Activity; in short: as §1
[1] = Cytotoxicity against human Hs 578T cells assessed as cell growth at 10 uM; conditions: read-out: Activity; in short: as §2
BT-549 = assay: Cytotoxicity against human BT549 cells assessed as cell growth at 10 uM; conditions: read-out: Activity; in short: as §2
T47D = assay: Cytotoxicity against human T47D cells assessed as cell growth at 10 uM; conditions: read-out: Activity; in short: as §1
MDA-MB-468 = assay: Cytotoxicity against human MDA-MB-468 cells assessed as cell growth at 10 uM; conditions: read-out: Activity; in short: as §1
[2] = Growth inhibition of human NCI60 cells at 10 uM after 48 hrs by sulforhodamine B assay relative to control; conditions: NCI60, 48 h, read-out: GI
In short: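 Single-dose NCI screen at 10 µM across the 60-line panel, 48 h exposure at 37 °C after a 24 h preincubation. Adherent cells were fixed with cold TCA and stained with 0.4% SRB, and absorbance was read at 515 nm. Inhibition % was taken as 100 minus growth %, and the mean across all lines was reported.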

CCRF-CEM = assay: Cytotoxicity against human CCRF-CEM cells assessed as cell growth at 10 uM; conditions: read-out: Activity; in short: as §2
HL-60(TB) = assay: Cytotoxicity against human HL-60(TB) cells assessed as cell growth at 10 uM; conditions: read-out: Activity
In short: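 NCI 60-cell panel screen at a single concentration of 10 µM. Cells are grown in RPMI 1640 with 5% FBS and 2 mM L-glutamine and read by SRB protein staining at 515 nm. Percent growth is measured relative to time-zero and untreated controls; inhibition % is 100 minus growth %.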

K562 = assay: Cytotoxicity against human K562 cells assessed as cell growth at 10 uM; conditions: read-out: Activity; in short: as §2
MOLT-4 = assay: Cytotoxicity against human MOLT4 cells assessed as cell growth at 10 uM; conditions: read-out: Activity; in short: as §1
[3] = Cytotoxicity against human […] cells assessed as cell growth at 10 uM; conditions: read-out: Activity; in short: as §1
SR = assay: Cytotoxicity against human SR cells assessed as cell growth at 10 uM; conditions: read-out: Activity; in short: as §1
A549 = assay: Cytotoxicity against human A549 cells assessed as cell growth at 10 uM; conditions: read-out: Activity; in short: as §2
EKVX = assay: Cytotoxicity against human EKVX cells assessed as cell growth at 10 uM; conditions: read-out: Activity; in short: as §2
HOP-62 = assay: Cytotoxicity against human HOP62 cells assessed as cell growth at 10 uM; conditions: read-out: Activity; in short: as §2
HOP-92 = assay: Cytotoxicity against human HOP92 cells assessed as cell growth at 10 uM; conditions: read-out: Activity; in short: as §2
NCI-H226 = assay: Cytotoxicity against human NCI-H226 cells assessed as cell growth at 10 uM; conditions: read-out: Activity; in short: as §1
NCI-H23 = assay: Cytotoxicity against human NCI-H23 cells assessed as cell growth at 10 uM; conditions: read-out: Activity; in short: as §1
NCI-H322M = assay: Cytotoxicity against human NCI-H322M cells assessed as cell growth at 10 uM; conditions: read-out: Activity; in short: as §1
NCI-H460 = assay: Cytotoxicity against human NCI-H460 cells assessed as cell growth at 10 uM; conditions: read-out: Activity; in short: as §1
NCI-H522 = assay: Cytotoxicity against human NCI-H522 cells assessed as cell growth at 10 uM; conditions: read-out: Activity; in short: as §1
COLO 205 = assay: Cytotoxicity against human COLO205 cells assessed as cell growth at 10 uM; conditions: read-out: Activity; in short: as §2
HCC 2998 = assay: Cytotoxicity against human HCC2998 cells assessed as cell growth at 10 uM; conditions: read-out: Activity; in short: as §2
HCT-116 = assay: Cytotoxicity against human HCT116 cells assessed as cell growth at 10 uM; conditions: read-out: Activity; in short: as §2
HCT-15 = assay: Cytotoxicity against human HCT15 cells assessed as cell growth at 10 uM; conditions: read-out: Activity; in short: as §2
HT-29 = assay: Cytotoxicity against human HT-29 cells assessed as cell growth at 10 uM; conditions: read-out: Activity; in short: as §2
KM12 = assay: Cytotoxicity against human KM12 cells assessed as cell growth at 10 uM; conditions: read-out: Activity; in short: as §1
SW-620 = assay: Cytotoxicity against human SW620 cells assessed as cell growth at 10 uM; conditions: read-out: Activity; in short: as §1
SF-268 = assay: Cytotoxicity against human SF268 cells assessed as cell growth at 10 uM; conditions: read-out: Activity; in short: as §1
SF-295 = assay: Cytotoxicity against human SF295 cells assessed as cell growth at 10 uM; conditions: read-out: Activity; in short: as §1

Cc1cc(O)cc(-c2nn(CC#N)cc2-c2ccnc(-c3ccc(C#N)cc3)c2)c1
growth at 10 µM (SF-539): 76%
growth at 10 µM (SNB-19): 85.2%
growth at 10 µM (SNB-75): 46.3%
growth at 10 µM (U-251): 91.5%
growth at 10 µM (LOX IMVI): 81.9%
growth at 10 µM (Malme-3M): 125%
growth at 10 µM (M14): 90.3%
growth at 10 µM (MDA-MB-435): 88.3%
growth at 10 µM (SK-MEL-2): 78.5%
growth at 10 µM (SK-MEL-28): 88.3%
growth at 10 µM (SK-MEL-5): 58.4%
growth at 10 µM (UACC-257): 94.2%
growth at 10 µM (UACC-62): 62.3%
growth at 10 µM (IGROV-1): 77.3%
growth at 10 µM (OVCAR-3): 110%
growth at 10 µM (OVCAR-4): 79.5%
growth at 10 µM (OVCAR-5): 107%
growth at 10 µM (OVCAR-8): 72.9%
growth at 10 µM (NCI/ADR-RES): 77.7%
growth at 10 µM (SK-OV-3): 88.5%
growth at 10 µM (786-0): 77.9%
growth at 10 µM (A498): 103%
growth at 10 µM (ACHN): 65.2%
growth at 10 µM (CAKI-1): 84.3%
growth at 10 µM (RXF 393): 59.4%
growth at 10 µM (SN12C): 73.5%
growth at 10 µM (TK-10): 78.4%
growth at 10 µM (UO-31): 60.1%
growth at 10 µM (PC-3): 95.5%
growth at 10 µM (DU-145): 96.3%
growth at 10 µM (MCF7): 34.4%
growth at 10 µM (MDA-MB-231): 67%
growth at 10 µM [1]: 103%
growth at 10 µM (BT-549): 84.8%
growth at 10 µM (T47D): 29.2%
growth at 10 µM (MDA-MB-468): 33.7%
inhibition of growth at 10 µM [2]: 20.8%
growth at 10 µM (CCRF-CEM): 81.2%
growth at 10 µM (HL-60(TB)): 56.2%
growth at 10 µM (K562): 70%
growth at 10 µM (MOLT-4): 54.6%
growth at 10 µM [3]: 70.2%
growth at 10 µM (SR): 88.5%
growth at 10 µM (A549): 83.2%
growth at 10 µM (EKVX): 79.1%
growth at 10 µM (HOP-62): 85.4%
growth at 10 µM (HOP-92): 72.3%
growth at 10 µM (NCI-H226): 79.8%
growth at 10 µM (NCI-H23): 72.7%
growth at 10 µM (NCI-H322M): 97.4%
growth at 10 µM (NCI-H460): 104%
growth at 10 µM (NCI-H522): 60.7%
growth at 10 µM (COLO 205): 66.1%
growth at 10 µM (HCC 2998): 92%
growth at 10 µM (HCT-116): 65.7%
growth at 10 µM (HCT-15): 70.4%
growth at 10 µM (HT-29): 66.3%
growth at 10 µM (KM12): 95.6%
growth at 10 µM (SW-620): 119%
growth at 10 µM (SF-268): 102%
growth at 10 µM (SF-295): 91.3%
